ABHD5 PLIN5 PPI – ABHD5-PLIN5 interaction inhibitors, primary screen, cell lysate, split luciferase complementation, luminescence | Perilipin-5 (Homo sapiens) + 1-acylglycerol-3-phosphate O-acyltransferase ABHD5 (Homo … | Split G. princeps luciferase complementation, 4 h | inhibition, % at 4 µM | 360,000 tested, 0.78% active | AID 602281, 2012;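 active = inhibition above the mean inhibition across every tested compound plus 3 SD, cut at about 22% in these data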;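 note: 0% = DMSO only wells and the 100% control is not disclosed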
HIF act – HIF pathway transcriptional activators, primary screen, cell-based, U2OS HRE-luciferase, luminescence; activation, % at 7.5 µM (by protocol); U2OS HRE-luciferase reporter; normalized: DMSO 0%, desferrioxamine 100%; 300,000 tested, 0.32% active; AID 1910, 2009;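 active = mean activation of at least 10% of the iron chelator positive control signal, with at least half of replicates also reaching 10%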
Hsp70 act – Hsp70 transcriptional activators, primary screen, cell-based, HeLa, Hsp70 promoter luciferase, luminescence, 10 µM; HeLa Hsp70 promoter luciferase reporter; scaled: vehicle 0, proteasome-inhibitor control 100%; activation, % at 10 µM; 200,000 tested, 0.04% active;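 active = activation above the mean across all tested compounds plus 3 SD, cutoff set per campaign, cut at about 5.5% in these data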;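 note: 100% = MG132 at 30 µM as the positive control and 0% = DMSO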
H9c2 TAG inh – inhibitors of triacylglycerol accumulation, primary screen, cell-based, uHTS, fluorescence, H9c2 | 230,000 tested, 0.66% active | inhibition, % at 12.5 µM | AID 651582, 2012 | H9c2 cells, Nile Red lipid (TAG) fluorescence; cells loaded with 200 µM oleic acid;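 active = pattern-corrected inhibition of lipid staining of at least 50% with the nuclear-stain viability signal not falling by more than 50%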;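 note: 0% = DMSO wells and 100% = triacsin C control wells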
GAA850 FXN act – FXN promoter activators, primary screen, cell-based, luciferase luminescence, HEK293 lucGAA850; HEK293 lucGAA850 FXN promoter luciferase reporter, 24 h; percent of 10 µM SAHA response; activation, % at 6 µM; 360,000 tested, 0.56% active; AID 540364, 2011;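 active = activation above the average of all compounds screened plus 3 SD, cutoff fixed separately per campaign, cut at about 7.5% in these data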;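 note: 0% = DMSO wells and 100% = 10 µM SAHA wells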
Rad51 HR inh – human RAD51 strand exchange inhibitors, primary screen, biochemical, fluorescence; DNA repair protein RAD51 homolog 1 (Homo sapiens), Q06609; hRad51 DNA strand exchange, fluorescence dequenching; inhibition, % at 10 µM; 200,000 tested, 0.085% active; AID 1385, 2008;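 active = inhibition above 40% at the single screening dose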;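 note: 0% = DMSO control wells and 100% = blanks with heterologous ssDNA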
Target sequence (Q06609 whole entry, looked up): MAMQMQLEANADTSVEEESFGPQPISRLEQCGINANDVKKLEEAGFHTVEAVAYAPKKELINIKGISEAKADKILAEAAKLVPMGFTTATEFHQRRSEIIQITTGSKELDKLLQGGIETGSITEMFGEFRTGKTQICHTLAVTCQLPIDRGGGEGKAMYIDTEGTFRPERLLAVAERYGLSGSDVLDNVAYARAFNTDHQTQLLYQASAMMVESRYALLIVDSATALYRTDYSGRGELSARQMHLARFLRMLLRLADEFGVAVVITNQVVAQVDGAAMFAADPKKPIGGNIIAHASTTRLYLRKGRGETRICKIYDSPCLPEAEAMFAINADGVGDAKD
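Read-out basis: percent inhibition relative to plate controls and blanks / Assay system: human Rad51 nucleoprotein filaments preassembled on unlabelled ssDNA / Timing: filaments 15 min 37 °C, then compound 30 min / Control set: per-plate controls and blanks / Technique: fluorescence dequenching at 485/520 nm / Compound: 10 µM final, single point / Also added: Fluorescein- and BHQ1-tagged 47-mer duplex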
ABHD5-PLIN5 conf – ABHD5-PLIN5 interaction inhibitors, confirmation, biochemical, luminescence; shares compounds with ABHD5 PLIN5 PPI; inhibition, % at 4 µM; 2,200 tested, 67% active; in the data active = inhibition above about 23%;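 note: 0% = DMSO vehicle wells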
HNF4 split-luc – HNF4 dimerization inhibitors, counter-screen for ABHD5-PLIN5 interaction inhibitor project, biochemical, split-luciferase complementation, luminescence | AID 651674, 2012 | shares compounds with ABHD5 PLIN5 PPI | 2,200 tested, 77% active | inhibition, % at 4 µM;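 active = mean inhibition across replicate wells exceeding the computed hit threshold, cut at about 13% in these data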;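 note: light from luciferase halves that rejoin when HNF4 fusion proteins dimerize; 0% = DMSO only wells and the 100% control is not given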
Target sequence (P41235 whole entry, looked up, the tested form may be a part): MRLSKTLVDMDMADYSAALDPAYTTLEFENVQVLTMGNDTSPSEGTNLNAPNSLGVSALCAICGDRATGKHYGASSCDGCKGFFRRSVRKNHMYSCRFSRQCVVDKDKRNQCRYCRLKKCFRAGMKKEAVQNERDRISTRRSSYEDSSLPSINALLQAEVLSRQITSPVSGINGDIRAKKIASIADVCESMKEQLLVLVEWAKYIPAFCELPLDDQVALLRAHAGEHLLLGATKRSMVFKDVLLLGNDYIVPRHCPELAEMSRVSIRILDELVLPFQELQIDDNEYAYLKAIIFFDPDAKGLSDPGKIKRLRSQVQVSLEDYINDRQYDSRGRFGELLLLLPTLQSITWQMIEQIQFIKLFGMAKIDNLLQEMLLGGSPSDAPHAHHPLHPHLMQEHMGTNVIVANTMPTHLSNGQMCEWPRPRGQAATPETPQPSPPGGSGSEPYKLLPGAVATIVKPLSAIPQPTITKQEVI
The depositor's hits bear a star; i = inactive; . = not tested or not shown. The list is not random: actives were taken first. Their share in the collection is about 1.9%.

SMILES | ABHD5 PLIN5 PPI | HIF act | Hsp70 act | H9c2 TAG inh | GAA850 FXN act | Rad51 HR inh | ABHD5-PLIN5 conf | HNF4 split-luc
COc1ccccc1C(=O)/C=C/c1ccc(N2CCCCC2)c([N+](=O)[O-])c1 | 37.4* | 4.5 | 0.0 | . | -5.2 | 4.6 | 63.9* | 66.6*
O=C1/C(=C/c2ccncc2)CCc2ccccc21 | 34.4* | 0.6 | . | 4.2 | 2.2 | 27.7 | 62.3* | 59.0*
CCCC(=O)Nc1nnc(S(=O)(=O)N(C)Cc2ccco2)s1 | 41.4* | -0.3 | . | . | 3.6 | . | 30.4* | 55.7*
Cc1cc(Cl)ccc1OCC(=O)N1CC(C)CC(C)C1 (stereo unspecified) | -9.3 | 0.9 | -0.4 | -18.7 | 2.8 | 0.4 | . | .
C[C@@H]1CN([C@H](C)CO)C(=O)c2c(c3ccccc3n2C)-c2ccccc2CO[C@H]1CN(C)Cc1ccc(C(F)(F)F)cc1 | -5.4 | . | . | 49.5 | -1.1 | . | . | .
Cc1ccc(CNC(=O)COC(=O)c2cc(=O)[nH]c3ccccc23)cc1 | -1.4 | . | . | -12.0 | -0.3 | . | . | .
COc1ccc(OC)c(S(=O)(=O)Nc2ccc3c(c2)C(=O)OC3)c1 | -3.4 | -0.8 | . | -11.1 | 1.7 | . | . | .
COc1cc(/C=C(/C(=O)c2cccs2)c2nc3ccccc3[nH]2)ccc1O | 34.6* | 2.6 | -0.3 | -21.3 | -6.7 | -1.0 | 76.5* | 67.8*
Cc1[nH]c2ccccc2c1/C=N/NC(=O)c1cc(C(C)C)[nH]n1 | 1.7 | -0.1 | . | -4.2 | 1.3 | 5.4 | . | .
CCOC(=O)/C(=C\c1cccc(O)c1)c1nc2sc(C)c(C)c2c(=O)[nH]1 | 52.8* | 0.0 | 0.0 | . | -3.2 | 0.6 | 84.7* | 79.8*
CSc1nsc(SC)c1-c1ccc(Cl)cc1 | -0.2 | . | . | 20.5 | 2.4 | . | . | .
CC(C)NC(=O)/C(C#N)=C/c1cccc(NC(=O)c2ccccc2Cl)c1 | 28.2* | 0.3 | 0.2 | . | 0.5 | -8.1 | 65.2* | 56.7*
CSC(=Nc1ccccc1)N=C(SCc1ccccc1)N(C)C | 80.7* | . | . | 121.5 | -11.5 | . | 95.7* | 56.7*
COc1ccc(OC(=O)c2cnc3n(c2=O)CCS3)cc1 | 40.8* | -0.2 | . | 9.9 | -0.6 | 0.3 | 0.0 | 1.2
CCOC(=O)C(=Cc1c[nH]c2ccc(S(=O)(=O)N(C)C)cc12)C(=O)OCC | 51.5* | -0.7 | . | 10.2 | 1.3 | 22.8 | 63.1* | 58.0*
Cc1ccccc1Oc1nc2c(C)cccn2c(=O)c1/C=C(\C#N)C(=O)NC1CCS(=O)(=O)C1 (stereo unspecified) | 45.7* | 0.2 | . | 0.5 | 0.3 | 0.7 | 62.4* | 48.8*
CN(C)CCNC(C(=O)Nc1cccc(C(F)(F)F)c1)c1ccccc1 (stereo unspecified) | 2.3 | 1.2 | -0.1 | 16.0 | 1.9 | -8.3 | . | .
COC(=O)C[C@@H]1C[C@@H]2c3cc(NS(=O)(=O)c4ccc(F)cc4)ccc3O[C@@H]2[C@@H](CO)O1 | 7.6 | . | . | -1.2 | 3.0 | . | . | .
CCOC(=O)/C=C/S(=O)(=O)c1ccc(NC(C)=O)cc1 | 77.4* | 1.4 | -0.2 | . | -19.0 | 0.9 | 78.2* | 108.8*
N#Cc1ccccc1Cn1cc(/C=C/[N+](=O)[O-])c2ccccc21 | 69.1* | 1.5 | -0.1 | . | -2.7 | 22.5 | 100.3* | 95.8*
Fc1cccc(Cc2c(-c3ccco3)nc3c(Cl)cc(C(F)(F)F)cn23)c1 | 52.6* | . | . | . | . | . | 69.9* | 83.2*
COc1ccc2[nH]cc(C(=O)CN3CC(C)CC(C)C3)c2c1 (stereo unspecified) | -3.4 | 0.1 | . | . | -2.9 | . | . | .
O=C(NCc1ccccc1Cl)C1CCCN1S(=O)(=O)c1ccccc1F (stereo unspecified) | 10.9 | 0.2 | . | . | 0.9 | . | . | .
CCCCCCCCCCCCCCCC[n+]1ccc(C(N)=O)cc1 | 21.0 | . | -0.4 | . | -4.2 | 4.4 | . | .
Cc1cc(C)cc(OCC(=O)OCC(=O)N2CCc3ccccc32)c1 | -0.2 | -0.7 | . | -4.2 | 1.2 | . | . | .
SMILES | ABHD5 PLIN5 PPI | HIF act | Hsp70 act | H9c2 TAG inh | GAA850 FXN act | Rad51 HR inh | ABHD5-PLIN5 conf | HNF4 split-luc
CCCN(CCC)CCNC(=O)c1cc2c(-c3ccc(Cl)cc3)nn(C)c2s1 | 12.3 | 0.6 | . | . | 3.6 | . | . | .
CN(C)C1=NCCN1CCC1CCCCC1 | -6.2 | . | . | 11.7 | -1.1 | . | . | .
CC(=O)c1ccc(-n2c(CCC(=O)O)ccc2-c2cccs2)cc1 | 31.8* | 2.2 | -0.1 | . | -3.6 | -2.9 | 5.3 | 49.5*
CCOC(=O)c1cc(-c2ccc(OC)cc2)nn1-c1ccc(C(=O)O)cc1 | -4.0 | -0.7 | 1.7 | 2.0 | 2.8 | -0.3 | . | .
Cc1nc(CNC(=O)CC2C(=O)NCCN2Cc2ccoc2)nc2c1CCCC2 (stereo unspecified) | 34.2* | 0.0 | . | -4.9 | 2.4 | . | 44.8* | 33.7*
CCOc1cc(/C=C/C(=O)c2ccc(OC)c(CN3CCOCC3)c2)cc(Br)c1O | 23.4* | -0.4 | . | . | 1.1 | . | 29.6* | 23.9*
CCOC(=O)c1c(C)oc2c1c(CN1CCN(C(=O)OCC)CC1)c(O)c1ccccc12 | -20.0 | 2.1 | 0.2 | . | 1.5 | . | . | .
O=C(NCc1ccco1)c1nn2c(C(F)(F)F)cc(-c3cccs3)nc2c1Cl | 2.9 | 0.3 | -0.3 | . | 6.6 | -6.2 | . | .
O=C(NCCCNCc1ccccc1)c1ccncc1 | 3.8 | -0.1 | -0.5 | . | 3.5 | 3.5 | . | .
COc1ccc(/C=C2\COc3ccccc3C2=O)cc1OC | 33.2* | 0.7 | -0.4 | . | 0.4 | -5.7 | 76.4* | 71.0*
O=C(/C=C\c1cccs1)c1c(O)ccc2ccc(=O)oc12 | 24.6* | 0.1 | 0.1 | -1.7 | 2.1 | . | 33.7* | 37.4*
COc1ccc2[nH]c3c(c2c1)CCN1C(=O)C(CC(=O)NCCCn2ccnc2)C[C@H](C(=O)N(C(C)C)C(C)C)[C@@]31C (stereo partly specified) | 13.7 | . | . | 1.1 | 2.0 | . | . | .
C=CCSc1nc(Oc2ccccc2)c2sccc2n1 | 6.1 | -0.7 | -0.3 | -32.0 | 5.8 | -8.2 | . | .
CCCN1C(=O)S/C(=C/c2ccc(N3CCOCC3)o2)C1=O | 82.7* | 0.5 | . | -31.5 | 5.8 | . | 32.0* | 93.0*
COC(=O)C(=Cc1ccc(OCc2ccc([N+](=O)[O-])cc2)c(OC)c1)C(=O)OC | 17.4 | 3.3 | -0.2 | -4.1 | 2.5 | 4.4 | . | .
CC1(c2ccc([N+](=O)[O-])cc2)Nc2ccccc2S1 (stereo unspecified) | 35.1* | 2.5 | . | . | 4.2 | . | -4.7 | -9.3

Screens deposited in PubChem BioAssay by several laboratories.
